Measured values as given in ChEMBL document CHEMBL2385063, “Identification of 2-(2-(1-naphthoyl)-8-fluoro-3,4-dihydro-1H-pyrido[4,3-b]indol-5(2H)-yl)acetic acid (setipiprant/ACT-129968), a potent, selective, and orally bioavailable chemoattractant receptor-homologous molecule expressed on Th2 cells (CRTH2) antagonist” (J Med Chem, 2013).
In brackets after ≈: the same amount, converted by molar mass.

Key:
[1] = molecular target: CYP2D6 (Homo sapiens, UniProt P10635); assay: Inhibition of CYP2D6 in human liver microsomes assessed as dextromethorphan O-demethylation by LC-MS/MS analysis; format: ADME, Microsome; details: human, liver microsomes, probe dextromethorphan (O-demethylation)
[2] = molecular target: CYP3A4 (Homo sapiens, UniProt P08684); assay: Inhibition of CYP3A4 in human liver microsomes assessed as midazolam-1'-hydroxylation by LC-MS/MS analysis; format: ADME, Microsome; details: human, liver microsomes, probe midazolam (1'-hydroxylation)
[3] = Half life in Wistar rat at 0.2 mg/kg, iv and 2 mg/kg, po; format: ADME, organism-based; details: in vivo
How it was run: (§1)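 Male Wistar rats, three animals per experiment, given iv (0.2, 1 or 2 mg/kg) and po (2 or 10 mg/kg) doses as solutions; AUC0-last, plasma clearance, half-life and oral bioavailability derived.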

[4] = system: Rattus norvegicus; assay: AUC(0 to last) in Wistar rat at 0.2 mg/kg, iv and 2 mg/kg, po; format: ADME, organism-based, Plasma; details: in vivo; how it was run: as §1
[5] = Volume of distribution at steady state in Wistar rat at 0.2 mg/kg, iv and 2 mg/kg, po; format: ADME, organism-based; details: in vivo, read-out: Vdss
How it was run: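 Male Wistar rats, three animals per experiment, were dosed intravenously and orally with compound given as solutions.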

[6] = Solubility of the compound in water; format: physicochemical
How it was run: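 Compound was stirred in water, 60 mM citrate buffer pH 4 or 70 mM phosphate buffer pH 7 at 300 rpm, 25 °C, for 24 h. The mixture was filtered, and the filtrate concentration was measured by HPLC-UV at 250 nm against a calibration curve.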

Sequence of CYP2D6 (P10635 whole entry): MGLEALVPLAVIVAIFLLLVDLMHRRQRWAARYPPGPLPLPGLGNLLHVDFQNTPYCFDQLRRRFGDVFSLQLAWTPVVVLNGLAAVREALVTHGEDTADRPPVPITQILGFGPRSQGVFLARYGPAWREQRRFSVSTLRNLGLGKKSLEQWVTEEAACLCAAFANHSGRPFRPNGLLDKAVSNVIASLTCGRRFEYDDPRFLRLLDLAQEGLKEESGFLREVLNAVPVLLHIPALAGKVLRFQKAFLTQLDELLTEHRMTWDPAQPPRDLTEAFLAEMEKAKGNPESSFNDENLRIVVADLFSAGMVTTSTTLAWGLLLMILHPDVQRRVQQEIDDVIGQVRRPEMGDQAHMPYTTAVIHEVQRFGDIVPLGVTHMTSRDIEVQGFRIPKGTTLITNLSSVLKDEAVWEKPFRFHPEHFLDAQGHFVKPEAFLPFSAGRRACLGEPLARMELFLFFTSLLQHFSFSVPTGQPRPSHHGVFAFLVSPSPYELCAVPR
Sequence of CYP3A4 (P08684 whole entry): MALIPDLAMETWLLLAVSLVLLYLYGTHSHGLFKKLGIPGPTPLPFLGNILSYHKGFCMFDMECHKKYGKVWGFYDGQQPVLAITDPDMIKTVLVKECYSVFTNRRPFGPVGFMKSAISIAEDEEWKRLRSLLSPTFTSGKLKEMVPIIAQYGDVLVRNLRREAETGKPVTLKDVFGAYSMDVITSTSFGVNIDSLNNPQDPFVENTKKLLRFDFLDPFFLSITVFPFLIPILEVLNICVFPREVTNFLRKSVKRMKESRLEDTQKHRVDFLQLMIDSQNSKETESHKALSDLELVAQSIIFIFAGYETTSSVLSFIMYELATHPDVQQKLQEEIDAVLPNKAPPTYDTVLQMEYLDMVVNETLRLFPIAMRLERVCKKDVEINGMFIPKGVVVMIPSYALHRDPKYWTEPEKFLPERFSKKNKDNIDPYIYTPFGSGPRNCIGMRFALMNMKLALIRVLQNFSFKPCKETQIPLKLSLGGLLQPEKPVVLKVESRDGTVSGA

With `O=C(O)Cn1c2c(c3ccccc31)CN(C(=O)c1ccccc1)CC2` the IC50 [1] was greater than 50 µM and the IC50 [2] was greater than 50 µM.

`O=C(O)Cn1c2c(c3cc(F)ccc31)CN(C(=O)Cc1c[nH]c3ccccc13)CC2` showed a half-life [3] of 1.2 h, an AUClast [4] of 0.062 µg·h/mL and a Vd [5] of 0.4 L/kg.

For `O=C(O)Cn1c2c(c3ccccc31)CN(C(=O)c1cccc3ccccc13)CC2`, the solubility [6] was 0.335 mg/mL (≈ 871 µM).
